Results reported in ChEMBL document CHEMBL1156809, “Synthesis and anticonvulsant activities of (R)-N-(4'-substituted)benzyl 2-acetamido-3-methoxypropionamides” (J Med Chem, 2010).
Activity calls are given as the source filed them. The rule behind the calls is not given here.

Key:
Mus musculus [1] = experiment: Anticonvulsant activity in ip dosed albino CF1 mouse seizure model assessed as protection against hind limb extension by MES test; assay type: functional; conditions: albino CF1, Hindlimb
Procedure, shortened: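 Maximal electroshock seizure test run by the NINDS ASP (Stables and Kupferberg procedures). Compounds were given intraperitoneally to mice, and the ED50 for seizure protection is reported in mg/kg.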

[2] = Neurological toxicity in ip dosed albino CF1 mouse assessed as neurological impairment by rotarod test; assay type: organism-based; conditions: in vivo
Procedure, shortened: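 Neurological impairment was measured with the rotorod test in mice dosed intraperitoneally. The median dose (TD50, mg/kg) was determined only for compounds with significant MES activity.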

Mus musculus [3] = experiment: Anticonvulsant activity against subcutaneous metrazole-induced seizures in albino CF1 mouse at 300 mg/kg, ip after 0.5 hrs; assay type: functional, organism-based; design: dose 300 mg/kg
Procedure, shortened: (§1)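 Subcutaneous Metrazol seizure test under the NINDS ASP, using ip dosing to mice, typically at 300 mg/kg. Protection was assessed at 0.5 and 4 h.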

Rattus norvegicus [4] = experiment: Anticonvulsant activity against subcutaneous metrazole-induced seizures in albino Sprague-Dawley rat at 300 mg/kg, ip after 0.5 hrs; assay type: functional, organism-based; design: dose 300 mg/kg
Mus musculus [5] = experiment: Anticonvulsant activity against subcutaneous metrazole-induced seizures in albino CF1 mouse at 300 mg/kg, ip after 4 hrs; assay type: functional, organism-based; design: dose 300 mg/kg; procedure, shortened: as §1
Rattus norvegicus [6] = experiment: Anticonvulsant activity against subcutaneous metrazole-induced seizures in albino Sprague-Dawley rat at 300 mg/kg, ip after 4 hrs; assay type: functional, organism-based; design: dose 300 mg/kg
Rattus norvegicus [7] = experiment: Anticonvulsant activity in po dosed albino Sprague-Dawley rat seizure model assessed as protection against hind limb extension by MES test; assay type: functional; conditions: Hindlimb
Procedure, shortened: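 MES seizure protection was tested in Sprague Dawley rats dosed orally, through the NINDS ASP. The ED50 is expressed in mg/kg.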

[8] = Behavioral toxicity in po dosed albino Sprague-Dawley rat; assay type: organism-based; conditions: in vivo
Procedure, shortened: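 Behavioral toxicity was recorded as observed effects in rats after oral administration, within the NINDS ASP screen.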

Rattus norvegicus [9] = experiment: Protective index, ratio of TD50 for po dosed albino Sprague-Dawley rat to ED50 for po dosed albino Sprague-Dawley rat; assay type: functional
Procedure, shortened: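 Protective index was calculated as TD50/ED50 for the same species and route: mouse ip (rotorod TD50, MES ED50) and rat po.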

Row | Compound | ED50 (Mus musculus [1]) | TD50 [2] | Activity (Mus musculus [3]) | Activity (Rattus norvegicus [4]) | Activity (Mus musculus [5]) | Activity (Rattus norvegicus [6]) | ED50 (Rattus norvegicus [7]) | TD50 [8] | PI (Rattus norvegicus [9])
1 | COC[C@@H](NC(C)=O)C(=O)NCc1ccc(C#C[Si](C)(C)C)cc1 | > 3 mg/kg | 3 mg/kg | inactive | inactive | inactive | inactive | – | – | –
2 | COC[C@@H](NC(C)=O)C(=O)NCc1ccc(N)cc1 | > 300 mg/kg | > 300 mg/kg | inactive | inactive | inactive | inactive | – | – | –
3 | CCC1(c2ccccc2)C(=O)NC(=O)NC1=O | – | – | inactive | inactive | inactive | inactive | – | – | –
4 | COC[C@@H](NC(C)=O)C(=O)NCc1cccc(OC(F)(F)F)c1 | 10 mg/kg | 30 mg/kg | inactive | inactive | inactive | inactive | – | – | –
5 | COC[C@@H](NC(C)=O)C(=O)NCc1ccc(C(C)(C)C)cc1 | 100 mg/kg | 100 mg/kg | inactive | inactive | inactive | inactive | > 30 mg/kg | > 30 mg/kg | –
6 | COC[C@H](NC(C)=O)C(=O)NCc1ccc(N=[N+]=[N-])cc1 | 100 mg/kg | > 300 mg/kg | inactive | inactive | inactive | inactive | – | > 30 mg/kg | –
7 | COC[C@@H](NC(C)=O)C(=O)NCc1ccc([N+](=O)[O-])cc1 | 100 mg/kg | – | – | – | – | – | – | – | –
8 | CCc1ccc(CNC(=O)[C@H](COC)NC(C)=O)cc1 | 100 mg/kg | 100 mg/kg | inactive | inactive | inactive | inactive | > 30 mg/kg | > 30 mg/kg | –
9 | COC[C@H](NC(C)=O)C(=O)NCc1ccc(C=O)cc1 | > 300 mg/kg | > 300 mg/kg | inactive | inactive | inactive | inactive | – | – | –
10 | COC[C@H](NC(C)=O)C(=O)NCc1ccc(I)cc1 | 100 mg/kg | > 300 mg/kg | inactive | inactive | inactive | inactive | > 30 mg/kg | > 30 mg/kg | –
11 | COC[C@@H](NC(C)=O)C(=O)NCc1ccc(S(N)(=O)=O)cc1 | > 300 mg/kg | > 300 mg/kg | inactive | inactive | inactive | inactive | – | – | –
12 | COC[C@@H](NC(C)=O)C(=O)NCc1ccc(CNC(=O)OC(C)(C)C)cc1 | > 300 mg/kg | > 300 mg/kg | inactive | inactive | inactive | inactive | – | – | –
13 | COC[C@@H](NC(C)=O)C(=O)NCc1ccc(C(F)(F)F)cc1 | 10 mg/kg | 100 mg/kg | inactive | inactive | inactive | inactive | 4.9 mg/kg | > 280 mg/kg | >57
14 | COC[C@H](NC(C)=O)C(=O)NCc1ccccc1 | – | > 300 mg/kg | inactive | inactive | inactive | inactive | – | > 30 mg/kg | –
15 | COC[C@@H](NC(C)=O)C(=O)NCc1ccc(N=C=S)cc1 | 24 mg/kg | – | – | – | – | – | – | – | –
16 | COC[C@@H](NC(C)=O)C(=O)NCc1ccc(C=O)cc1 | > 300 mg/kg | > 300 mg/kg | inactive | inactive | inactive | inactive | – | – | –
17 | COC[C@@H](NC(C)=O)C(=O)NCc1ccc(Cl)cc1Cl | 30 mg/kg | – | – | – | – | – | – | – | –
18 | COC[C@@H](NC(C)=O)C(=O)NCc1ccc(OC)cc1 | 30 mg/kg | 100 mg/kg | inactive | inactive | inactive | inactive | 28 mg/kg | > 500 mg/kg | >18

Row | Compound | ED50 (Mus musculus [1]) | TD50 [2] | Activity (Mus musculus [3]) | Activity (Rattus norvegicus [4]) | Activity (Mus musculus [5]) | Activity (Rattus norvegicus [6]) | ED50 (Rattus norvegicus [7]) | TD50 [8] | PI (Rattus norvegicus [9])
19 | COC[C@@H](NC(C)=O)C(=O)NCc1ccc(C(C)C)cc1 | 10 mg/kg | 100 mg/kg | inactive | inactive | inactive | inactive | > 30 mg/kg | > 30 mg/kg | –
20 | COC[C@@H](NC(C)=O)C(=O)NCc1ccc(C(=O)OC)cc1 | 100 mg/kg | > 300 mg/kg | inactive | inactive | inactive | inactive | – | – | –
21 | COC[C@@H](NC(C)=O)C(=O)NCc1ccc(C(=O)O)cc1 | > 300 mg/kg | > 300 mg/kg | inactive | inactive | inactive | inactive | – | – | –
22 | COC[C@@H](NC(C)=O)C(=O)NCc1ccc(CN)cc1.Cl | > 300 mg/kg | > 300 mg/kg | inactive | inactive | inactive | inactive | – | – | –
23 | CCc1ccc(CNC(=O)[C@@H](COC)NC(C)=O)cc1 | 10 mg/kg | 30 mg/kg | inactive | inactive | inactive | inactive | 18 mg/kg | > 250 mg/kg | >14
24 | CC#Cc1ccc(CNC(=O)[C@@H](COC)NC(C)=O)cc1 | 10 mg/kg | 30 mg/kg | inactive | inactive | inactive | inactive | – | – | –
25 | C#Cc1ccc(CNC(=O)[C@H](COC)NC(C)=O)cc1 | > 300 mg/kg | > 300 mg/kg | inactive | inactive | inactive | inactive | – | – | –
26 | COC[C@@H](NC(C)=O)C(=O)NCc1ccc(CCCO)cc1 | > 300 mg/kg | > 300 mg/kg | inactive | inactive | inactive | inactive | – | – | –
27 | COC[C@@H](NC(C)=O)C(=O)NCc1ccc(-c2ccccc2)cc1 | 8 mg/kg | 11 mg/kg | inactive | inactive | inactive | inactive | 2 mg/kg | 49 mg/kg | >25
28 | C#Cc1ccc(CNC(=O)[C@@H](COC)NC(C)=O)cc1 | 3 mg/kg | – | inactive | inactive | inactive | inactive | 3.4 mg/kg | > 250 mg/kg | >74
29 | COC[C@H](NC(C)=O)C(=O)NCc1ccc(C#N)cc1 | 100 mg/kg | > 300 mg/kg | inactive | inactive | inactive | inactive | > 30 mg/kg | > 30 mg/kg | –
30 | COC[C@@H](NC(C)=O)C(=O)NCc1ccccc1F | 10 mg/kg | 100 mg/kg | inactive | inactive | inactive | inactive | 11 mg/kg | > 30 mg/kg | >2.7
31 | C=Cc1ccc(CNC(=O)[C@H](COC)NC(C)=O)cc1 | 100 mg/kg | > 300 mg/kg | inactive | inactive | inactive | inactive | – | – | –
32 | COC[C@@H](NC(C)=O)C(=O)NCc1ccc(NC(=O)C(F)(F)F)cc1 | > 300 mg/kg | 100 mg/kg | inactive | inactive | inactive | inactive | > 30 mg/kg | > 30 mg/kg | –
33 | COC[C@H](NC(C)=O)C(=O)NCc1ccc(C#C[Si](C)(C)C)cc1 | 30 mg/kg | 100 mg/kg | inactive | inactive | inactive | inactive | > 30 mg/kg | > 30 mg/kg | –
34 | COC[C@@H](NC(C)=O)C(=O)NCc1ccc(C#CC(C)(C)C)cc1 | > 300 mg/kg | 30 mg/kg | inactive | inactive | inactive | inactive | – | – | –
35 | COC[C@@H](NC(C)=O)C(=O)NCc1ccccc1OC(F)(F)F | 30 mg/kg | 100 mg/kg | inactive | inactive | inactive | inactive | 23 mg/kg | > 500 mg/kg | >22
